Calls of active or inactive are those of the source. No cut-off for these calls is given here.
Legend:
Format in all cases: functional
[1] = tested on: Staphylococcus aureus; assay: Antibacterial activity against fusidic acid-resistant Staphylococcus aureus AH194 harboring Pro404Leu mutation in fusA gene after 18 to 24 hrs by Etest strip assay
Method in brief: (§1)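 Mutants of lab strain 8325-4 were selected on LA with FA 2 μg/ml for 48 h at 37°C and purified on selective medium. For the MIC, one colony was suspended in 0.9% NaCl to 0.5 McFarland and swabbed onto Mueller-Hinton agar. An Etest strip was applied and plates were incubated at 37°C for 18–24 h until the lawn was evident.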

[2] = tested on: Staphylococcus aureus; assay: Ratio of MIC for kanamycin-resistant Staphylococcus aureus harboring mutations in FusA gene to MIC for wild type kanamycin-susceptible Staphylococcus aureus AH001
[3] = tested on: Staphylococcus aureus; assay: Antibacterial activity against fusidic acid-resistant Staphylococcus aureus AH207 harboring Thr385Asn mutation in fusA gene after 18 to 24 hrs by Etest strip assay; method in brief: as §1
[4] = tested on: Staphylococcus aureus; assay: Antibacterial activity against fusidic acid-resistant Staphylococcus aureus AH206 harboring Arg464Ser mutation in fusA gene after 18 to 24 hrs by Etest strip assay; method in brief: as §1
[5] = tested on: Staphylococcus aureus; assay: Antibacterial activity against fusidic acid-resistant Staphylococcus aureus AH197 harboring Leu456Phe mutation in fusA gene after 18 to 24 hrs by Etest strip assay; method in brief: as §1
[6] = tested on: Staphylococcus aureus; assay: Antibacterial activity against fusidic acid-resistant Staphylococcus aureus AH190 harboring Arg464His mutation in fusA gene after 18 to 24 hrs by Etest strip assay; method in brief: as §1
[7] = tested on: Staphylococcus aureus; assay: Ratio of MIC for kanamycin-resistant Staphylococcus aureus harboring mutations in FusE gene to MIC for wild type kanamycin-susceptible Staphylococcus aureus AH001
[8] = tested on: Staphylococcus aureus; assay: Antibacterial activity against fusidic acid-resistant Staphylococcus aureus AH198 harboring Gly452Ser mutation in fusA gene after 18 to 24 hrs by Etest strip assay; method in brief: as §1
[9] = tested on: Staphylococcus aureus; assay: Antibacterial activity against fusidic acid-resistant Staphylococcus aureus AH187 harboring His457Tyr mutation in fusA gene after 18 to 24 hrs by Etest strip assay; method in brief: as §1
[10] = tested on: Staphylococcus aureus; assay: Antibacterial activity against fusidic acid-resistant Staphylococcus aureus AH201 harboring Gly452Cys mutation in fusA after 18 to 24 hrs by Etest strip assay; method in brief: as §1
[11] = tested on: Staphylococcus aureus; assay: Antibacterial activity against fusidic acid-resistant Staphylococcus aureus AH196 harboring Pro406Leu mutation in fusA gene after 18 to 24 hrs by Etest strip assay; method in brief: as §1

GENTAMICIN
Activity [1]: Active | fold change (FC) [2]: 4 | Activity [3]: Active | Activity [4]: Active | Activity [5]: Active | Activity [6]: Active | fold change (FC) [7]: 4 | Activity [8]: Active | Activity [9]: Active | Activity [10]: Active | Activity [11]: Active

Reference: ChEMBL document CHEMBL1151442, “Genetic and phenotypic identification of fusidic acid-resistant mutants with the small-colony-variant phenotype in Staphylococcus aureus” (2007)
